Assay results taken from ChEMBL document CHEMBL1140994, “Ranking the selectivity of PubChem screening hits by activity-based protein profiling: MMP13 as a case study” (Bioorg Med Chem, 2009).
Calls of active or inactive are those of the source. The calls are words filed in the database; no cut-off is given here.

How the values were obtained:
[1] = target: T1, Disintegrin and metalloproteinase domain-containing protein 8 (Homo sapiens) (UniProt P78325); test: Inhibition of human recombinant ADAM8 at 200 uM by HxBPyne probe-based competitive activity based protein profiling assay in presence of 5 uM HxBpane competitor
T1 sequence (whole entry): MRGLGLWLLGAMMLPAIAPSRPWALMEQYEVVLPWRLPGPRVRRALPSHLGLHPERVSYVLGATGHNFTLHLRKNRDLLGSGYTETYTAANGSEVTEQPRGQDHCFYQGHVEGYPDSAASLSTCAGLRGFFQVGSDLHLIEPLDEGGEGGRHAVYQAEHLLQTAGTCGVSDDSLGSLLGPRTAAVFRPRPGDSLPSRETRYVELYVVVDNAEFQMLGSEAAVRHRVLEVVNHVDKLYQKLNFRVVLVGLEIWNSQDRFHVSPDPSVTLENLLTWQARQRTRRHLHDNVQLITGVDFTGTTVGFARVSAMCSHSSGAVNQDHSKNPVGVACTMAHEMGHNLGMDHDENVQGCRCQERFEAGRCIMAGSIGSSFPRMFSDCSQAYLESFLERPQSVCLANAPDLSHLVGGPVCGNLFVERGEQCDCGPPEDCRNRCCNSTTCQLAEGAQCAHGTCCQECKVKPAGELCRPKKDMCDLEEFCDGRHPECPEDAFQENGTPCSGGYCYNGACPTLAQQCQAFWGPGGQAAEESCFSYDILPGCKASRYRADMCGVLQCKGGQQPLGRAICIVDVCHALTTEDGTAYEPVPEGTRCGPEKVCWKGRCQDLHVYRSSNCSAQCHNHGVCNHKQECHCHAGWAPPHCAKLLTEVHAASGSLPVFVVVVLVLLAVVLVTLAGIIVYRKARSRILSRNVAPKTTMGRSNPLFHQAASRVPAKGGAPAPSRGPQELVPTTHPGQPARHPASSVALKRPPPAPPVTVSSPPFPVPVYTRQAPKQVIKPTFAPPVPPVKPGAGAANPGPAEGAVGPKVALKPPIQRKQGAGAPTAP
In short: (§1)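 Recombinant enzyme at 0.5 μM final in mouse liver soluble proteome (1 mg protein/mL in PBS). HxBPyne probe cocktail 0.5 μM total final, with inhibitor 200 μM or DMSO. Preincubated 30 min on ice, then UV 365 nm for 1 h on ice. Rhodamine-azide click chemistry, 1 h RT in dark. SDS-PAGE with in-gel fluorescence; band intensity given as % of DMSO control.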

[2] = target: Stromelysin-1 (Homo sapiens) (UniProt P08254); test: Inhibition of human recombinant MMP3 at 200 uM by HxBPyne probe-based competitive activity based protein profiling assay in presence of 5 uM HxBpane competitor; in short: as §1
[3] = target: T2, Matrix metalloproteinase-9 (Homo sapiens, UniProt P14780); test: Inhibition of human recombinant MMP9 by fluorogenic substrate assay
In short: (§2)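 Enzyme (MMP8 6 nM, MMP9 2 nM, MMP13 1.5 nM final) preincubated with inhibitor 30 min in 50 mM HEPES pH 7.5, 10 mM CaCl2, 0.05% Brij-35, at RT. Mca-PLGL-Dpa-AR-NH2 added at 5 μM; fluorescence (ex 328/em 393 nm) read each minute for 10 min. Initial rates by linear least squares; IC50 from variable-slope sigmoidal fit. Triplicate; mean with 95% CI.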

[4] = target: T3, Collagenase 3 (Homo sapiens, UniProt P45452); test: Inhibition of human recombinant MMP13 by HxBPyne probe-based competitive activity based protein profiling assay
[5] = target: T4, Neutrophil collagenase (Homo sapiens, UniProt P22894); test: Inhibition of human recombinant MMP8 by fluorogenic substrate assay; in short: as §2
Target sequence in this assay (P22894 whole entry): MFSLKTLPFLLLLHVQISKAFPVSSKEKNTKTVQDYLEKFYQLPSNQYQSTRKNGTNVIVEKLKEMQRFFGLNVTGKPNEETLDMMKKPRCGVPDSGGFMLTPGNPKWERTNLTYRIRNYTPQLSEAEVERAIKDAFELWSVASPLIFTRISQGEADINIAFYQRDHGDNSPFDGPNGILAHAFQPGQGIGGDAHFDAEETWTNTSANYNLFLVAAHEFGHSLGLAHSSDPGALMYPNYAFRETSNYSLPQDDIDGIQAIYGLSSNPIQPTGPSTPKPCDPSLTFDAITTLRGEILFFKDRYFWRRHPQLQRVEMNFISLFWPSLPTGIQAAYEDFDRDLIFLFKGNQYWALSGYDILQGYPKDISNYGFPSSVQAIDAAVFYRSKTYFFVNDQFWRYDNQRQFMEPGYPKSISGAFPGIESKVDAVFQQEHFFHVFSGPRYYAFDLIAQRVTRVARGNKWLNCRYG

[6] = target: T3, Collagenase 3; test: Inhibition of human recombinant MMP13 by fluorogenic substrate assay
[7] = target: T4, Neutrophil collagenase; test: Inhibition of human recombinant MMP8 at 200 uM by HxBPyne probe-based competitive activity based protein profiling assay in presence of 5 uM HxBpane competitor; in short: as §1
Target sequence in this assay (P22894 101-467 limits assumed): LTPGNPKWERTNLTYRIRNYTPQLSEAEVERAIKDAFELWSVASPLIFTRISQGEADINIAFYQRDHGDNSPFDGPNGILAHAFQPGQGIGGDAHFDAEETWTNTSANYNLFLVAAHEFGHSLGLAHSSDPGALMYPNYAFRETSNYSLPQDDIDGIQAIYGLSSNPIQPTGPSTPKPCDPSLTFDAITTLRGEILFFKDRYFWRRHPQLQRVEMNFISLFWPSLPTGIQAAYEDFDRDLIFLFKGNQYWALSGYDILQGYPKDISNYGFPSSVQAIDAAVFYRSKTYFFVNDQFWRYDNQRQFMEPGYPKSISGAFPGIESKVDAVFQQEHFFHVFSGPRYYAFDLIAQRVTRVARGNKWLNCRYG

[8] = target: T2, Matrix metalloproteinase-9; test: Inhibition of human recombinant MMP9 at 200 uM by HxBP-Rh probe-based competitive activity based protein profiling assay in presence of 200 uM HxBP-alkyne
In short: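 Enzyme 0.5 μM final, in PBS (ADAMTS4, neprilysin) or in 1 mg/mL mouse liver soluble proteome (MMP9). HxBP-Rh probe 0.5 μM final with 200 μM inhibitor or DMSO. Preincubated 30 min on ice, UV 365 nm 1 h on ice. Deglycosylated with PNGase F, then SDS-PAGE with fluorescence scanning. Activity given relative to DMSO control.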

[9] = target: Stromelysin-2 (Homo sapiens) (UniProt P09238); test: Inhibition of human recombinant MMP10 at 200 uM by HxBPyne probe-based competitive activity based protein profiling assay in presence of 5 uM HxBpane competitor; in short: as §1
[10] = target: Macrophage metalloelastase (Homo sapiens) (UniProt P39900); test: Inhibition of human recombinant MMP12 at 200 uM by HxBPyne probe-based competitive activity based protein profiling assay in presence of 5 uM HxBpane competitor; in short: as §1
[11] = target: 72 kDa type IV collagenase (Homo sapiens) (UniProt P08253); test: Inhibition of human recombinant MMP2 at 200 uM by HxBPyne probe-based competitive activity based protein profiling assay in presence of 5 uM HxBpane competitor; in short: as §1
[12] = target: Matrix metalloproteinase-16 (Homo sapiens) (UniProt P51512); test: Inhibition of human recombinant MMP16 at 200 uM by HxBPyne probe-based competitive activity based protein profiling assay in presence of 5 uM HxBpane competitor; in short: as §1
[13] = target: T5, A disintegrin and metalloproteinase with thrombospondin motifs 5 (Homo sapiens) (UniProt Q9UNA0); test: Inhibition of human recombinant ADAMTS5 at 200 uM by HxBPyne probe-based competitive activity based protein profiling assay in presence of 5 uM HxBpane competitor; in short: as §1
T5 sequence (whole entry): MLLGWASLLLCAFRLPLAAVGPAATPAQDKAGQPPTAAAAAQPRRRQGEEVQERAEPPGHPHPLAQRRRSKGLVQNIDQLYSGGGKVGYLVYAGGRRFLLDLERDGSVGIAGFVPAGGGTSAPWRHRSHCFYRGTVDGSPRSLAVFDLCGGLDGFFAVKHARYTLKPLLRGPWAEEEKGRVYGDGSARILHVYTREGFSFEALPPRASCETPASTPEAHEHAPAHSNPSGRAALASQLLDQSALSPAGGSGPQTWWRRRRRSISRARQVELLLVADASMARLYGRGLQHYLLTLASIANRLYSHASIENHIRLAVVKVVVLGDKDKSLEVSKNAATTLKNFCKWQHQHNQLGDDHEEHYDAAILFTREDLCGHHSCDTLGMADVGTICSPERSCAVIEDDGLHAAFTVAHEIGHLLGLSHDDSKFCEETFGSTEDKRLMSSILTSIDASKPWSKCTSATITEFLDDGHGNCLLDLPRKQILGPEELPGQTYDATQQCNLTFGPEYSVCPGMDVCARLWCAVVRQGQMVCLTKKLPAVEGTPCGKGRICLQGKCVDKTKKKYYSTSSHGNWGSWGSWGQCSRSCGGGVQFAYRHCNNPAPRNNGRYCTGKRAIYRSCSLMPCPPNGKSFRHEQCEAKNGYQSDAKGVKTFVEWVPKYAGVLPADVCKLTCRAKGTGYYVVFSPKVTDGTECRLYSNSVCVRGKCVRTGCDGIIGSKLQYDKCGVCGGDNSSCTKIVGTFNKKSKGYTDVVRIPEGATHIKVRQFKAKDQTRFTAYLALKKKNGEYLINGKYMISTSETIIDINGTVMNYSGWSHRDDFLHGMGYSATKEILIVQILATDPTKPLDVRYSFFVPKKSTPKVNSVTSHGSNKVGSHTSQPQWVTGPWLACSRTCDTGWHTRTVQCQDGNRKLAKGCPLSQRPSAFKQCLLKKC

[14] = target: Matrix metalloproteinase-14 (Homo sapiens) (UniProt P50281); test: Inhibition of human recombinant MMP14 at 200 uM by HxBPyne probe-based competitive activity based protein profiling assay in presence of 5 uM HxBpane competitor; in short: as §1
[15] = target: Matrix metalloproteinase-15 (Homo sapiens) (UniProt P51511); test: Inhibition of human recombinant MMP15 at 200 uM by HxBPyne probe-based competitive activity based protein profiling assay in presence of 5 uM HxBpane competitor; in short: as §1
[16] = target: T6, Stromelysin-3 (Homo sapiens) (UniProt P24347); test: Inhibition of human recombinant MMP11 at 200 uM by HxBPyne probe-based competitive activity based protein profiling assay in presence of 5 uM HxBpane competitor; in short: as §1
T6 sequence (whole entry): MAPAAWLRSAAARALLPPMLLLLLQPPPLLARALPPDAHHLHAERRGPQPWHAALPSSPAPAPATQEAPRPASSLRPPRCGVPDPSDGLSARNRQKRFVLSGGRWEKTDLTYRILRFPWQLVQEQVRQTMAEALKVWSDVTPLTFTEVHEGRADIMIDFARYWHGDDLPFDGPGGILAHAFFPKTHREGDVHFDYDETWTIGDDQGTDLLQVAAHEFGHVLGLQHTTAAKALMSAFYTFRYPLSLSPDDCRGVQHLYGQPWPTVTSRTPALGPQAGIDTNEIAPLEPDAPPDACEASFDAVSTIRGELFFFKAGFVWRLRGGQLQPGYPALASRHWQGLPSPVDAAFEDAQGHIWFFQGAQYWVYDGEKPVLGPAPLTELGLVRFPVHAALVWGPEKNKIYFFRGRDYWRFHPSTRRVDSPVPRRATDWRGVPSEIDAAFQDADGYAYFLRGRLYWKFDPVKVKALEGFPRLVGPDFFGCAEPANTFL

[17] = target: Matrix metalloproteinase-24 (Homo sapiens) (UniProt Q9Y5R2); test: Inhibition of human recombinant MMP24 at 200 uM by HxBPyne probe-based competitive activity based protein profiling assay in presence of 5 uM HxBpane competitor; in short: as §1
Chain of Matrix metalloproteinase-24 (Homo sapiens) (Q9Y5R2 whole entry): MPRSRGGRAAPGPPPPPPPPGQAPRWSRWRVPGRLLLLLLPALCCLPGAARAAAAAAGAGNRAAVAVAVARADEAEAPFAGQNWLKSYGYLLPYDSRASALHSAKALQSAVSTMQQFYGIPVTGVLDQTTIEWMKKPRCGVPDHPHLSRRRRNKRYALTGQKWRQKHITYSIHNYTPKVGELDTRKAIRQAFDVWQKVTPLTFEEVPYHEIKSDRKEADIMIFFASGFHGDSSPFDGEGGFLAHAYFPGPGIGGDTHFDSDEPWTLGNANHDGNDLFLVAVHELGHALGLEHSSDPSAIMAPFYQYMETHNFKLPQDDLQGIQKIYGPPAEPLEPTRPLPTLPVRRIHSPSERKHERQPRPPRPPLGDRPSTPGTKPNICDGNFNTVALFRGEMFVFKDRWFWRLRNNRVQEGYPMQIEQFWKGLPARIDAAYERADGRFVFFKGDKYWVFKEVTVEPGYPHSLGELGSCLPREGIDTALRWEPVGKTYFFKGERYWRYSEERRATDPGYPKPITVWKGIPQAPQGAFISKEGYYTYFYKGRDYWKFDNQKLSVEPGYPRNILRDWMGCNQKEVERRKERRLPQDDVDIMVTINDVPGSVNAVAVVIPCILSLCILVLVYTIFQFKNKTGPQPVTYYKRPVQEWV

T2 sequence (P14780 whole entry): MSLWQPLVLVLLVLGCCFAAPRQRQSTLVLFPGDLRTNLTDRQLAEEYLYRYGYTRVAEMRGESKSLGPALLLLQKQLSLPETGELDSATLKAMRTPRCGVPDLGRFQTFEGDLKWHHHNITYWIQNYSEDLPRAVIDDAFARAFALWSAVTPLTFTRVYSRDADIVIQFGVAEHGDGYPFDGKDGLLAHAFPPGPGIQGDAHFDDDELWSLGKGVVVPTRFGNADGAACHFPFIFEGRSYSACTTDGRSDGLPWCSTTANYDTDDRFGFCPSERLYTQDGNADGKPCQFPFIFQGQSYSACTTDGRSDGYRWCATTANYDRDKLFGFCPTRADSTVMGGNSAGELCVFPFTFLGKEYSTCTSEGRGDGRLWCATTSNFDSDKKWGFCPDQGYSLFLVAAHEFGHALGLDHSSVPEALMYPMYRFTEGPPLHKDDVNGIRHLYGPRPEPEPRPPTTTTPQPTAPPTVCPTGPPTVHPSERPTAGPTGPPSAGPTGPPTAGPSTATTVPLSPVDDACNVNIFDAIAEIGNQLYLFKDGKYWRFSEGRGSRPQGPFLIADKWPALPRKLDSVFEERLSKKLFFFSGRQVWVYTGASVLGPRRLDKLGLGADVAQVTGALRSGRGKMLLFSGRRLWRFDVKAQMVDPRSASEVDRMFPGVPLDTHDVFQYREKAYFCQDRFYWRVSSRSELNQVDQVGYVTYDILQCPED
Chain of 72 kDa type IV collagenase (Homo sapiens) (P08253 110-660 limits assumed): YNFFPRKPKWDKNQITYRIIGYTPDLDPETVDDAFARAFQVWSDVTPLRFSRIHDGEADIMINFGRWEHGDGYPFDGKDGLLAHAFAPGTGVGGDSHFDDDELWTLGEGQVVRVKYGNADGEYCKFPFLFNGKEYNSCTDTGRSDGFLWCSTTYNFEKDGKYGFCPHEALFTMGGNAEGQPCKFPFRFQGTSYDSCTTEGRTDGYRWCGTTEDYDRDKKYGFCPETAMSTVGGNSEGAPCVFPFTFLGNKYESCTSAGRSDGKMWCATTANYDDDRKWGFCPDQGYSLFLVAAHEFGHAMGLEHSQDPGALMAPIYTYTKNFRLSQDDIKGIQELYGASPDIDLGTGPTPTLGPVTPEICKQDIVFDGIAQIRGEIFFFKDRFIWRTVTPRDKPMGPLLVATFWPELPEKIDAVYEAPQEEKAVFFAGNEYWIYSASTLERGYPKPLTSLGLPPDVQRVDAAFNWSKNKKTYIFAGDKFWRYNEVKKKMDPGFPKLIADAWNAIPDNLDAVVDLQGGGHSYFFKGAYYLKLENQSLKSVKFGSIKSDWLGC
Chain of Macrophage metalloelastase (Homo sapiens) (P39900 106-470 limits assumed): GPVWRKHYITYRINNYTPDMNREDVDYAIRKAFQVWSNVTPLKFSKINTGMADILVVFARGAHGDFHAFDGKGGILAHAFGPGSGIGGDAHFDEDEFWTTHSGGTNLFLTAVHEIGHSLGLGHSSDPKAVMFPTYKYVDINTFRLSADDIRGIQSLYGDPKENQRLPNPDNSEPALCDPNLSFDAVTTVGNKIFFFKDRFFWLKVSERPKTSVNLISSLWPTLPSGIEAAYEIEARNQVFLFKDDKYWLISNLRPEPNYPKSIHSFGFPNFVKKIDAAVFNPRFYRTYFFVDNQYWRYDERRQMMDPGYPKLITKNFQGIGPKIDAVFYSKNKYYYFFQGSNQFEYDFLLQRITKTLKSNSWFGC
Chain of Stromelysin-2 (Homo sapiens) (P09238 99-476 limits assumed): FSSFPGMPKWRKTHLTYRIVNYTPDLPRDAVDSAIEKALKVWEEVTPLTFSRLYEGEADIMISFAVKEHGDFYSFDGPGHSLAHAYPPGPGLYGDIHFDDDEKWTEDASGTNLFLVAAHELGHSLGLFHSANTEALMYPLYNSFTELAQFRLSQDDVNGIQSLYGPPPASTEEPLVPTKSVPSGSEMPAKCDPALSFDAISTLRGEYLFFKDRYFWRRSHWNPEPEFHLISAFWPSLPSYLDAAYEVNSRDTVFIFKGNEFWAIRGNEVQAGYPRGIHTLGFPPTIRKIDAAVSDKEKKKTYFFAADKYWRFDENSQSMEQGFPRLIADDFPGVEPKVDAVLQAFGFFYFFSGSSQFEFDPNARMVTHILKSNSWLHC
Chain of Stromelysin-1 (Homo sapiens) (P08254 100-477 limits assumed): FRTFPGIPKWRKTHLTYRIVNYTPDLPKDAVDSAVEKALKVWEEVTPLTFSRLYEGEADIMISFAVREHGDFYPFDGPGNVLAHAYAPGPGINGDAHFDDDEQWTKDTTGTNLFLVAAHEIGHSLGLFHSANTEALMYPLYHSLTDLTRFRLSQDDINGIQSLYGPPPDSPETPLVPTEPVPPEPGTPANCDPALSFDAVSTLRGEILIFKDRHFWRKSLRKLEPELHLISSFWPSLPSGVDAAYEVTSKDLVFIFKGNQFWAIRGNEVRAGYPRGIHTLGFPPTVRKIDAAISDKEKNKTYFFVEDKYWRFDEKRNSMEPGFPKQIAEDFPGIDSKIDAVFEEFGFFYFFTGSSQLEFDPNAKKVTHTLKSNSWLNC
Chain of Matrix metalloproteinase-15 (Homo sapiens) (P51511 132-669 limits assumed): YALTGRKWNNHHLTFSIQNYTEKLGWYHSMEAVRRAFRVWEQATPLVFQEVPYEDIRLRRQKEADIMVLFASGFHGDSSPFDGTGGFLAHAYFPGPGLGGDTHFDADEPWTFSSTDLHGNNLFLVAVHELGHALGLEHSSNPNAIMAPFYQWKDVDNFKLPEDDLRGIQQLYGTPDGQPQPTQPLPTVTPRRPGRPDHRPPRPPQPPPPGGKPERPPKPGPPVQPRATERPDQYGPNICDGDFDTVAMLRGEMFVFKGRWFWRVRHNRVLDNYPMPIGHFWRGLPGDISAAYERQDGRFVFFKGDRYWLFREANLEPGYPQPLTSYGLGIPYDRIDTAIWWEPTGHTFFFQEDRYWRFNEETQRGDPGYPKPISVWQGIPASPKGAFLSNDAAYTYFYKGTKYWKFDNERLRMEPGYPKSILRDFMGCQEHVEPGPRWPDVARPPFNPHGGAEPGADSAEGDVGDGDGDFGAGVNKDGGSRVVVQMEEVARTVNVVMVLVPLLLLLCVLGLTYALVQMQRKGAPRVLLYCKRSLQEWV

Activity [1] | Activity [2] | IC50 [3] [µM] | IC50 [4] [µM] | IC50 [5] [µM] | IC50 [6] [µM] | Activity [7] | Activity [8] | Activity [9] | Activity [10] | Activity [11] | Activity [12] | Activity [13] | Activity [14] | Activity [15] | Activity [16] | Activity [17] | SMILES
Active | Active | 0.16 | 27 | 0.67 | 1.3 | Active | Active | Active | Active | Active | – | – | – | – | – | – | CCCCCCOc1ccc(C(CC(=O)O)C(N)=O)cc1 (stereo unspecified)
– | Active | 14 | 13 | 0.024 | 0.28 | Active | – | Active | Active | Active | Active | Active | Active | Active | Active | Active | O=C(O)CCC(NS(=O)(=O)c1ccc(-c2ccccc2)cc1)C(=O)O (stereo unspecified)
